HCV core dimer = HCV core protein dimerization inhibition; TR-FRET GST/Flag-core106 dimerization, 1536-well; inhibition, % at 5 µM; 300,000 compounds, 0.33% hits; AID 1899;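 active = inhibition above the mean of all tested compounds plus 3 SD, set per screening campaign, cut at about 45% in these data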
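Assay system: tagged HCV core106 pair (GST and Flag); medium: KF-containing HEPES buffer, pH 7.45, DTT, CHAPS, BSA; also added: Eu donor and XL665 acceptor anti-tag antibodies; dosing: 5 µM single dose; timing: compound-protein-antibody incubation 4 h at 22.5 °C; signal: TR-FRET 671 and 617 nm emission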
HSF1 inh = HSF1 inhibition. NIH3T3-HGL HSE-luciferase, MG132-induced, luminescence 8 h; hits give low values. activity change, negative = inhibition, % at 7.5 µM (by protocol). 300,000 compounds, 0.77% hits. AID 2098;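 active = more than half of replicate wells show activity change below -50%, luminescence cut by over half; inconclusive = some wells, but at most half, below -50%; inactive = no replicate well below -50%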;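 also: luciferase reports HSF-1 transcriptional activity via heat shock element; 0% = median of DMSO wells and -100% = zero luminescence signal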
HSF-1 act = increases HSF-1 driven luciferase reporter signal; NIH3T3-HGL HSF-1 luciferase reporter, MG132, 8 h; 100% = twice DMSO control signal; activation, % at 9 µM; 300,000 compounds, 1.7% hits;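 active = mean replicate activation of at least 50% with a set share of replicates each reaching 50%; inconclusive = only one of those two conditions met; inactive = mean below 50% and too few replicates reaching it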;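 also: 0% = median of the neutral control wells and 100% = twice that signal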
PHOSPHO1 inh = PHOSPHO1 (human) inhibition; Q8TCT1; AID 1565; recombinant PHOSPHO1, absorbance phosphatase assay; 290,000 compounds, 1.1% hits; inhibition, % at 13.3 µM; in the data active = inhibition above about 60%
Target sequence (Q8TCT1 whole entry, looked up): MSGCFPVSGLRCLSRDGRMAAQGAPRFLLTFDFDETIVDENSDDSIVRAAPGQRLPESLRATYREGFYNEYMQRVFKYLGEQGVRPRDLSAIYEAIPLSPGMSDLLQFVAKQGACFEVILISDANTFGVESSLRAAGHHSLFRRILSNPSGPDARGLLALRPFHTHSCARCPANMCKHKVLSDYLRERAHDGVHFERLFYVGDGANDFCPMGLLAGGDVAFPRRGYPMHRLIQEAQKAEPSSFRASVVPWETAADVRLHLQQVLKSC
ALR inh = human ALR oxidase inhibition via reduced H2O2. P55789. purified ALR, DTT oxidation, H2O2 HRP-luminol luminescence. inhibition, % (test concentration not listed). 290,000 compounds, 3.8% hits;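 active = mean replicate inhibition above about 79%, with every replicate also reaching it, limit read from the data; inconclusive = only one of the two criteria met; inactive = mean below limit and not every replicate reaching it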
Target sequence (P55789 whole entry, looked up): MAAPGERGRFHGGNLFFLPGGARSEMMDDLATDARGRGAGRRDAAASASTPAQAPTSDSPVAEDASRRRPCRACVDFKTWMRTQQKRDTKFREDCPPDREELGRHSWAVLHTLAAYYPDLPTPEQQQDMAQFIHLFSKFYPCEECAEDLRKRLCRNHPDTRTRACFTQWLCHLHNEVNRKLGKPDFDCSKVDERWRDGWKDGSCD
AI-2 QS modul = modulators of Vibrio harveyi AI-2 quorum sensing system; Vibrio harveyi JMH597 AI-2 luminescence/OD600 ratio, 9 h; hits give low values; strain lacks LuxN and CqsS sensors; 0 = neutral-control median; activity change, % at 7.5 µM; 300,000 compounds, 0.4% hits; in the data active = activity change below about -75%, passing the limit was not always enough; inconclusive = no clear call, values can overlap the other calls;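 also: luminescence divided by OD600 gain over 9 h not by final OD600 alone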
An asterisk follows results filed as active; ? = inconclusive; . = not tested or not shown. Most compounds without a hit are left out; they make up all but 6.8% or so of the library.

SMILES	HCV core dimer	HSF1 inh	HSF-1 act	PHOSPHO1 inh	ALR inh	AI-2 QS modul
COc1cc(C2N(Cc3ccccc3)CCN2Cc2ccccc2)ccc1OC(C)=O	-2.7	1.6	9.9	24.7	8.6	7.8
BrC(/C=C\c1ccccc1)=N/Nc1nc(N2CCOCC2)nc(N2CCOCC2)n1	-0.1	104.0	176.0*	41.2	-5.1	5.4
Cc1cc(C)c(NC(=O)c2ccccc2C(=O)c2ccccc2)c(C)c1	8.1	4.5	4.6	57.8	-9.2	15.4
CCOC(=O)CNC(=O)COc1coc(CN2CCN(c3ccc(F)cc3)CC2)cc1=O	2.1	-1.0	-8.4	26.5	-0.8	15.9
CN1CCN(CC(=O)N2CCn3c4c(c5cc(C6CCCCC6)ccc53)CCCC42)CC1 (stereo not drawn)	-9.7	-2.0	-5.6	-24.6	-6.0	9.7
CCOc1ccc(NC(=O)CSc2nnc(-c3ccccc3)n2N)cc1	-2.6	-6.1	0.7	33.6	-2.8	7.9
COc1ccc(C2NC(=O)NC(C)=C2C(=O)OCC2CCCCC2)cc1OC (stereo not drawn)	1.5	-2.3	-0.3	11.4	-5.2	15.2
COc1ccc(/C=N/NC(=O)c2nn(C)cc2Br)cc1CSCc1ccco1	16.3	26.6	13.0	7.7	98.4*	-5.5
O=C(O)c1ccc(/C=C/C(=O)c2ccc3c(c2)OCCCO3)cc1	-1.8	-12.2	3.8	-10.1	97.2*	9.8
CCc1ccc(C(=O)NNC(=O)C2CSC3(C)CCC(=O)N23)cc1 (stereo not drawn)	2.2	-4.2	1.7	.	3.1	22.6
CCOC(=O)N1CCN(C(=O)c2ccc3c(c2)N(Cc2ccc(F)cc2)CCS3)CC1	8.3	3.3	11.9	22.8	97.6*	19.8
O=C(Oc1ccc(NC2=NS(=O)(=O)c3ccccc32)cc1)c1cccnc1	-0.2	16.3	52.5*	0.1	-4.9	36.2
COc1ccc(NC(=O)c2ccc(COc3ccccc3OC)o2)cc1OC	4.7	3.2	-20.1	7.4	-28.1	13.1
CN(C)c1ccc(-c2nc3n(n2)C(c2cccnc2)C2=C(CC(C)(C)CC2=O)N3)cc1 (stereo not drawn)	-7.6	-69.7*	-76.0	29.8	.	30.6
COc1cc(/C=N/NC(=O)Cc2nnc(N)s2)cc(OC)c1OC	0.2	-3.4	10.1	33.4	-1.3	15.6
NC(=O)COc1ccccc1	-0.4	44.8	78.8*	46.0	-7.1	11.2
COc1cc(C=C(C(C)=O)C(C)=O)ccc1O	-5.8	16.4	21.8	8.5	98.3*	5.2
COc1ccc(-c2nn(CCC(=O)O)cc2CCC(=O)O)cc1	-5.3	-2.3	-12.7	-11.0	-4.1	22.1
CCOC(=O)c1c(CN2CCN(CCO)CC2)n(C)c2cc(Br)c(OC)cc12	0.6	8.9	-18.5	4.3	-8.0	14.5
CCOC(=O)CSc1n[nH]c(NC(=O)c2cccc(C)c2)n1	-6.3	-4.5	-2.6	60.5*	97.2*	.
CCC(Sc1nc(-c2cccc(OC)c2)c(C#N)c(=O)[nH]1)C(=O)Nc1nnc(C(C)C)s1 (stereo not drawn)	18.9	-6.4	1.4	10.6	12.8	1.1
O=C(NCCc1c[nH]c2ccccc12)C(=O)NCC(c1cccnc1)N1CCN(c2ccccc2)CC1 (stereo not drawn)	3.5	-2.5	-14.1	-16.0	17.6	1.9
CCc1cccc(NS(=O)(=O)c2ccc3c(c2)NC(=O)C(C)S3)c1 (stereo not drawn)	-4.3	34.8	77.0*	1.0	-1.7	5.5
Cc1ccc(N2C(=O)CSC2c2ccc3c(c2)OCO3)cc1 (stereo not drawn)	4.8	-5.2	9.9	-2.1	99.4*	18.1
CCOc1ccc(-c2nnc3ccc(SCc4ccc(C(=O)OC)o4)nn23)cc1	11.3	19.4	4.5	95.4*	-3.5	.
SMILES	HCV core dimer	HSF1 inh	HSF-1 act	PHOSPHO1 inh	ALR inh	AI-2 QS modul
CN(C)c1ccc(C2NC(=O)c3ccccc3N2)cc1 (stereo not drawn)	-18.5	53.6	78.2*	39.0	5.0	-2.2
COC(=O)C1=CC(C(=O)c2cccs2)=NN(c2ccc(OC)cc2)C1C(=O)OC (stereo not drawn)	11.2	3.1	2.2	-15.4	-3.9	16.8
COc1ccc(Cl)cc1Nc1nc(-c2sc(NC(=O)c3ccccc3)nc2C)cs1	28.8	5.1	9.4	-53.0	44.2	-1.8
CN(C)S(=O)(=O)c1ccc(C(=O)N2CCN=C2SCc2cccnc2)cc1	-13.5	2.4	-7.8	4.6	98.8*	22.8
CN(C)CCCC1(c2ccc(F)cc2)OCc2cc(C#N)ccc21 (stereo not drawn)	11.5	0.9	-10.7	-6.3	0.1	20.1
Cc1ccc(NC(=O)CN2C(=O)N/C(=C/c3cc(C)n(-c4ccc(C(=O)O)cc4)c3C)C2=O)cc1	.	.	.	44.0	.	.
Cn1cc(C(=O)N/N=C/c2cc(Br)cs2)c2ccccc21	-0.7	19.8	60.3*	23.6	-0.6	18.2
O=C(O)c1ccccc1NC(=O)N1CCOCC1	-5.8	-10.5	-4.3	-21.8	-12.6	17.8
COc1ccc(-c2noc(CCN3C(=O)c4ccccc4C3=O)n2)cc1OC	-1.3	42.5	87.5*	6.3	-22.8	13.8
COc1cccc(NC(=O)N2CCCC2C(=O)NC23CC4CC(CC(C4)C2)C3)c1 (stereo not drawn)	2.2	-1.5	9.0	26.5	.	95.5
COCCC(=O)N1CCC(Oc2ccc(C(=O)N3CCCCC3COC)cc2)CC1 (stereo not drawn)	-2.2	-2.0	-9.0	29.3	1.5	3.8
COc1cc(NC(=O)CSc2ncnc3sc4c(c23)CCCC4)c(C(=O)O)cc1OC	10.0	-0.2	6.3	15.1	88.3*	18.4
Cc1ccccc1OCC(=O)NCCCNC(=O)c1ccccn1	8.3	-2.2	1.1	12.0	-11.6	-3.7
CC(=O)N1CCc2cc(S(=O)(=O)NCCN3CCC(C)CC3)ccc21	-4.3	4.1	1.7	-2.0	-6.7	8.6
O=C(NCCN1CCCCC1)Nc1ccccc1Cl	2.9	-82.6*	-85.7	.	-1.8	1.0
O=C(/C=C/c1cccc([N+](=O)[O-])c1)c1ccc2c(c1)OCCO2	11.4	21.1	21.1	-23.9	95.8*	10.4
CCOc1ccc(-c2csc(NNC3=NCCCCC3)n2)cc1	-8.7	0.1	23.9	37.3	98.9*	7.6
Nn1c(SCC(=O)Nc2ccc3c(c2)OCO3)nncc1=O	-3.9	-6.7	-2.1	20.4	98.3*	-10.7
Cc1ccc(CCNC(=O)CS(=O)Cc2nc(-c3cccc(C)c3)oc2C)cc1 (stereo not drawn)	-13.9	5.9	-4.0	31.2	99.4*	35.5
COC(=O)c1ccc(NC(=O)CSCc2ccccc2)cc1	-6.5	20.2	42.9	4.6	98.6*	11.6
O=C(Cc1ccc(Cl)cc1)Nc1ccc(N2CCN(C(=O)c3ccco3)CC2)cc1	8.1	40.7	80.2*	-13.5	-7.1	15.9
O=C(OCc1nc2ccsc2c(=O)[nH]1)c1ccccc1	-0.2	2.0	23.1	.	-18.4	-31.2
Cc1cc(SCc2ccccc2Cl)nc(=O)[nH]1	44.4	-0.6	-1.5	36.0	94.3*	9.4

Compound activity (PubChem)
